Source: PMC3873233 (Diabetes, Metabolic Syndrome and Obesity: Targets and …, 2013)

What was measured:
human TGR5 receptor = target: T1, human TGR5 receptor (Homo sapiens, UniProt Q8TDU6); type: cell-based
T1 sequence (Q8TDU6 1-330): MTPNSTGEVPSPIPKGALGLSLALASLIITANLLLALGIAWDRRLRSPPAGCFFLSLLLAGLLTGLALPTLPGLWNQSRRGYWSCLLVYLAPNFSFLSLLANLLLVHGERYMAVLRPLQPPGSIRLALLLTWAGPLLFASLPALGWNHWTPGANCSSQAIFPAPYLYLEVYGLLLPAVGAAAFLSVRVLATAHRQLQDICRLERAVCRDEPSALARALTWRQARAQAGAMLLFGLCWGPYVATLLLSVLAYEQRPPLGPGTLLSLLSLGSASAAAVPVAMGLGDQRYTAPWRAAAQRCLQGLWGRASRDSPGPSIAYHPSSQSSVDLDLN

[1] = system: DIO male Golden Syrian hamsters; experiment: Oral fat tolerance test; type: in vivo, hamster; details: week 4, 6 mg/kg intraperitoneal
Method in brief: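 Male Golden Syrian hamsters fed 45% kcal-fat diet for 8±2 weeks. Test compound given i.p. in 0.9% Na-CMC + 0.1% Tween-80 in PBS pH 7.4, with oral vehicle dummy. At end of week 4: 6 h fast, pre-load sample, oral olive oil 5 mL/kg, samples at 60–240 min. Retro-orbital bleeds under mild anaesthesia; K-EDTA plasma triglyceride by autoanalyzer.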

[2] = Pharmacokinetics in DIO hamsters; type: in vivo, hamster
[3] = system: NCI-H716 human enteroendocrine cell line; experiment: TGR5-mediated GLP1 secretion; type: cell-based; details: NCI-H716 cells, 1 hour, in presence of 0.05% sitagliptin; versus vehicle
Method in brief: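 NCI-H716 human enteroendocrine cells exposed 1 h to vehicle, test compound or lithocholic acid (positive control), with 0.05% DPP-4 inhibitor sitagliptin present. Active GLP1 in culture supernatant measured by ELISA, expressed in pM. Two experiments, each in duplicate, averaged.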

[4] = Pharmacokinetics in DIO mice; type: in vivo, mouse
[5] = system: high-fat DIO C57bl/6J mice; experiment: Glycemic control; type: in vivo, mouse; details: 4 weeks of treatment, 9 mg/kg oral once daily
Method in brief: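 DIO C57bl/6J males on 45% kcal-fat diet for 8±2 weeks before study, diet continued. Oral dosing once daily for 4 weeks in 0.5% w/v Tween-80 + 0.5% w/v Na-CMC in water. OGTT: 6 h fast, dose, 0-min sample 15 min later, glucose 2 g/kg, tail-snip samples at 15–120 min. K-EDTA plasma; glucose by autoanalyzer, fasting insulin by rat/mouse ELISA.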

[6] = system: DIO male Golden Syrian hamsters; experiment: Oral glucose tolerance test in DIO hamsters; type: in vivo, hamster; details: TRC210258 6 mg/kg intraperitoneal, sitagliptin 3 mg/kg oral
Method in brief: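 Hamsters made obese on 45% kcal-fat diet for 8±2 weeks. Double-dummy dosing: i.p. vehicle 0.9% Na-CMC + 0.1% Tween-80 in PBS pH 7.4, oral vehicle 0.5% Tween-80 + 0.5% Na-CMC in water. Oral glucose tolerance test done during treatment. Retro-orbital sampling under mild anaesthesia into K-EDTA. Plasma glucose by autoanalyzer; insulin by hamster-specific ELISA.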

[7] = system: DIO male Golden Syrian hamsters; experiment: Plasma lipid parameters in high fat-fed DIO hamsters, experiment C; type: in vivo, hamster; details: end of treatment week 5, 6 mg/kg intraperitoneal
[8] = DIO hamsters, 6 mg/kg intraperitoneally, mean ± standard deviation
[9] = DIO mice, 9 mg/kg orally, mean ± standard deviation

Row | SMILES | EC50 (human TGR5 receptor) [nM] | time taken to reach peak plasma triglyceride levels after oral fat loading [1] [min] | AUClast [2, 8] [ng·h/mL] | Tmax [2, 8] [h] | Cmax ([2]; Golden Syrian, hamster, plasma, ip, 6 mg/kg) [ng/mL] | oral bioavailability in hamsters compared with mice ([2]; hamster, oral) | GLP1 secretion [3] | Cmax ([4]; C57bl/6J, mouse, plasma, po, 9 mg/kg) [ng/mL] | AUClast [4, 9] [ng·h/mL] | Tmax [4, 9] [h] | Homeostasis Model of Assessment-Insulin Resistance (HOMA-IR) [5] | AUC(0–120 min) for insulin in oral glucose tolerance test [6] | improvement (reduction) in LDL cholesterol vs vehicle control [7] [%] | improvement (reduction) in non-HDL cholesterol vs vehicle control [7] [%] | improvement (reduction) in total cholesterol vs vehicle control [7] [%] | improvement (reduction) in triglycerides vs vehicle control [7] [%]
1 | CN(C(=O)c1c(Oc2ccc(F)cc2)nc2ncccn12)c1ccc(Cl)cc1 [TRC210258, N-(4-chlorophenyl)-2-(4-fluorophenoxy)-N-methylimidazo [1,2-a] pyrimidine-3-carboxamide] | 221 | 120 | 726.2 ± 223.8 | 1.5 ± 0.71 | 78.7 ± 31.8 | lower oral bioavailability | significant induction of GLP1 secretion | 59.4 ± 22.2 | 525.7 ± 127.0 | 2.25 ± 1.25 | trend toward amelioration | higher | 26.2 | 32 | 25.4 | 28.3
2 | N[C@@H](CC(=O)N1CCn2c(nnc2C(F)(F)F)C1)Cc1cc(F)c(F)cc1F [sitagliptin, reference compound] |  |  |  |  |  |  |  |  |  |  |  | higher |  |  |  | 
